Holding throughout (assay type): functional
For one assay, the system named is Escherichia coli. Briefly: Anti-bacterial activity was tested against Gram-negative EC-1 bacterium. The gist of the method: (§1)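 Standard microtitration MIC determination (µg/mL) against four representative Gram-negative and Gram-positive bacterial strains.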
In assay [1] the test system is Mycolicibacterium fortuitum. Briefly: Anti-bacterial activity tested against Mycobacterium fortuitum (ATCG 6841).
The subject of assay [2] is Mycolicibacterium smegmatis. Briefly: Anti-bacterial activity tested against Mycobacterium smegmatis (ATCG 19420).
In the next assay the test system is Pseudomonas aeruginosa. Briefly: Anti-bacterial activity tested against Gram-negative PA-7 bacterium. The method in brief: as §1
The test system of the next assay is Staphylococcus aureus. Kind of assay: Anti-bacterial activity was tested against Gram-positive SA-13 bacterium. The gist of the method: as §1
The test system of another assay is Streptococcus pyogenes. Briefly: Anti-bacterial activity tested against Gram-positive SP1-1 bacterium. The gist of the method:
as §1

These results are taken from ChEMBL document CHEMBL1129477, “Structure-activity relationships of the quinolone antibacterials against mycobacteria: effect of structural changes at N-1 and C-7” (J Med Chem, 1996).

The structures appear in SMILES notation. Converted amounts (≈) assume the structure as drawn.

For the molecule `CCn1cc(C(=O)O)c(=O)c2cc(F)c(N3CCC(N)C3)cc21` (stereo unspecified), the MIC against Escherichia coli was determined as 0.4 µg/mL (≈ 1.25 µM); in assay [1] it was 1 µg/mL (≈ 3.13 µM); in assay [2] it was 4 µg/mL (≈ 12.5 µM); with Pseudomonas aeruginosa, 0.8 µg/mL (≈ 2.51 µM); against Staphylococcus aureus, 1.6 µg/mL (≈ 5.01 µM); against Streptococcus pyogenes, 0.8 µg/mL (≈ 2.51 µM).
On to `CC(C)(C)n1cc(C(=O)O)c(=O)c2cc(F)c(N3CCC(N)C3)cc21` (stereo unspecified), for which the MIC with Escherichia coli was determined as 0.2 µg/mL (≈ 0.576 µM); in assay [1], 0.06 µg/mL (≈ 0.173 µM); in assay [2], 0.13 µg/mL (≈ 0.374 µM); against Pseudomonas aeruginosa it was 0.4 µg/mL (≈ 1.15 µM); in the assay with Staphylococcus aureus, 0.4 µg/mL (≈ 1.15 µM); against Streptococcus pyogenes, 0.4 µg/mL (≈ 1.15 µM).
Take `CNCC1CCN(c2cc3c(cc2F)c(=O)c(C(=O)O)cn3C(C)C)C1` (stereo unspecified): the MIC was 3.1 µg/mL (≈ 8.58 µM) against Escherichia coli; 2 µg/mL (≈ 5.53 µM) in assay [1]; 8 µg/mL (≈ 22.1 µM) in assay [2]; more than 3.1 µg/mL in the assay with Pseudomonas aeruginosa; 3.1 µg/mL (≈ 8.58 µM) in the assay on Staphylococcus aureus; 3.1 µg/mL (≈ 8.58 µM) against Streptococcus pyogenes.
As for `CC1CN(c2cc3c(cc2F)c(=O)c(C(=O)O)cn3C2CC2)CC(C)N1` (stereo unspecified), the MIC is 0.05 µg/mL (≈ 0.139 µM) against Escherichia coli; 0.06 µg/mL (≈ 0.167 µM) in assay [1]; 0.13 µg/mL (≈ 0.362 µM) in assay [2]; 0.8 µg/mL (≈ 2.23 µM) in the assay with Pseudomonas aeruginosa; 0.4 µg/mL (≈ 1.11 µM) in the assay on Staphylococcus aureus; more than 3.1 µg/mL in the assay with Streptococcus pyogenes.
`CCn1cc(C(=O)O)c(=O)c2cc(F)c(N3CCNC(C)C3)cc21` (stereo unspecified): the MIC against Escherichia coli was 0.2 µg/mL (≈ 0.6 µM); in assay [1], 1 µg/mL (≈ 3 µM); in assay [2], 2 µg/mL (≈ 6 µM); in the assay on Pseudomonas aeruginosa, more than 3.1 µg/mL; against Staphylococcus aureus, 3.1 µg/mL (≈ 9.3 µM); against Streptococcus pyogenes it was more than 3.1 µg/mL.
For the molecule `CCN1CCN(c2cc3c(cc2F)c(=O)c(C(=O)O)cn3C(C)C)CC1`, the MIC in the assay with Escherichia coli was 1.6 µg/mL (≈ 4.43 µM); in assay [1], 1 µg/mL (≈ 2.77 µM); in assay [2], 4 µg/mL (≈ 11.1 µM); against Pseudomonas aeruginosa, more than 3.1 µg/mL; with Staphylococcus aureus, 3.1 µg/mL (≈ 8.58 µM); against Streptococcus pyogenes, more than 3.1 µg/mL.
